Measurements from ChEMBL document CHEMBL3853320, “Discovery of Imidazoquinolines as a Novel Class of Potent, Selective, and in Vivo Efficacious Cancer Osaka Thyroid (COT) Kinase Inhibitors” (J Med Chem, 2016).
≈ marks a conversion by molar mass, not a printed value. Blank lines part the entries; values can stand above or below the compound they belong to.

Legend:
[1] = target: T1, Mitogen-activated protein kinase kinase kinase 8 (Homo sapiens, UniProt P41279); experiment: Inhibition of human COT (66 to 395 residues) expressed in Sf21 cells using 5-Fluo-Ahx-AGAGSGQLIDSNleANSFVGTR-NH2 as substrate after 60 mins by caliper microfluidic mobility shift assay
[2] = Octanol-water partition coefficient, log P of the compound by shake-flask method; assay type: physicochemical
[3] = Drug level in bile-duct cannulated Sprague-Dawley rat feces treated with N-(1-morpholinopropan-2-yl)-6-(8-(pyridin-4-yl)-1H-imidazo[4,5-c][1,7]naphthyridin-1-yl)benzo[d]thiazol-2-amine at 3 mg/kg, iv measured over 8 hrs post dose; assay type: ADME, organism-based; settings: in vivo
[4] = Drug level in bile-duct cannulated Sprague-Dawley rat bile treated with N-(1-morpholinopropan-2-yl)-6-(8-(pyridin-4-yl)-1H-imidazo[4,5-c][1,7]naphthyridin-1-yl)benzo[d]thiazol-2-amine at 3 mg/kg, iv measured over 8 hrs post dose; assay type: ADME, organism-based; settings: in vivo
[5] = Drug level in bile-duct cannulated Sprague-Dawley rat blood treated with N-(1-morpholinopropan-2-yl)-6-(8-(pyridin-4-yl)-1H-imidazo[4,5-c][1,7]naphthyridin-1-yl)benzo[d]thiazol-2-amine at 3 mg/kg, iv measured 1 to 4 hrs post dose; assay type: ADME, organism-based; settings: in vivo
[6] = Drug level in bile-duct cannulated Sprague-Dawley rat urine treated with N-(1-morpholinopropan-2-yl)-6-(8-(pyridin-4-yl)-1H-imidazo[4,5-c][1,7]naphthyridin-1-yl)benzo[d]thiazol-2-amine at 3 mg/kg, iv measured over 8 hrs post dose; assay type: ADME, organism-based; settings: in vivo
[7] = Equilibrium solubility of the compound at pH 6.8 after 16 hrs by mass spectrometric analysis; assay type: physicochemical; settings: buffer
[8] = target: T1, Mitogen-activated protein kinase kinase kinase 8; experiment: Inhibition of COT in LPS-stimulated human PBMC assessed as reduction in ERK1/2 phosphorylation incubated for 60 mins followed by LPS stimulation for 12 mins by flow cytometric analysis
Method in brief: (§1)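 Primary human PBMCs were stimulated with LPS. Read-outs were pERK, TNFα release, or p65 phosphorylation, each reported as IC50.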

[9] = target: T1, Mitogen-activated protein kinase kinase kinase 8; experiment: Inhibition of COT in LPS-stimulated human PBMC assessed as reduction in TNFalpha release incubated for 1 hr followed by stimulation with LPS for 4 hrs by HTRF assay; method in brief: as §1
[10] = Protein binding in human plasma at 5 uM after 4 hrs by rapid equilibrium dialysis method; assay type: ADME, cell-free; settings: read-out: PPB (converted)
[11] = Equilibrium solubility of the compound at pH 4 after 16 hrs by mass spectrometric analysis; assay type: physicochemical; settings: buffer
[12] = target: T1, Mitogen-activated protein kinase kinase kinase 8; experiment: Inhibition of COT in LPS-stimulated human whole blood assessed as reduction in TNFalpha release incubated for 30 mins followed by stimulation with LPS for 3 hrs by HTRF assay; assay type: tissue-based
Method in brief: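 Human whole blood was stimulated with LPS, and TNFα release was measured as IC50.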

[13] = Drug excretion in bile-duct cannulated Sprague-Dawley rat bile at 3 mg/kg, iv; assay type: ADME, organism-based; settings: read-out: Drug excretion
[14] = Clearance in wild type Sprague-Dawley rat plasma at 1 mg/kg, iv; assay type: ADME, organism-based
Method in brief: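 Male wild-type Sprague–Dawley rats were given 1 mg/kg intravenously. Clearance was derived from plasma.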

[15] = Metabolic stability in bile-duct cannulated Sprague-Dawley rat assessed as parent compound remaining in blood at 3 mg/kg, iv measured 1 hr post dose; assay type: ADME, organism-based; settings: read-out: Stability
[16] = Metabolic stability in bile-duct cannulated Sprague-Dawley rat assessed as parent compound remaining in urine at 3 mg/kg, iv measured over 8 hrs post dose; assay type: ADME, organism-based; settings: read-out: Stability
Method in brief: (§2)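 Bile-duct cannulated rats dosed in vivo. Parent and metabolites in each matrix were expressed as relative peak areas of the drug-related components detected, at the stated sampling time or collection period post dose.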

[17] = Metabolic stability in bile-duct cannulated Sprague-Dawley rat assessed as parent compound remaining in blood at 3 mg/kg, iv measured 4 hrs post dose; assay type: ADME, organism-based; settings: read-out: Stability; method in brief: as §2
[18] = Half life in wild type Sprague-Dawley rat liver microsomes at 5 uM preincubated for 3 mins followed by NADPH addition measured after 1 hr by HPLC/MS analysis; assay type: ADME
[19] = Drug metabolism in Sprague-Dawley rat liver S9 fraction assessed as 1-(2-(1-morpholinopropan-2-ylamino)benzo[d]thiazol-6-yl)-8-(pyridin-4-yl)-1H-imidazo[4,5-c][1,7]naphthyridin-4(5H)-one metabolite formation in absence of NADPH after 5 to 120 mins by LC/MS/MS analysis; assay type: ADME
Method in brief: (§3)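 Rat or human liver S9 fractions were incubated without NADPH cofactor. Loss of parent and formation of the 4-oxo metabolite M1 were monitored.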

[20] = Drug excretion in bile-duct cannulated Sprague-Dawley rat feces at 3 mg/kg, iv measured 8 hrs post dose; assay type: ADME, organism-based; settings: read-out: Drug excretion
[21] = Drug metabolism in human liver S9 fraction assessed as 1-(2-(1-morpholinopropan-2-ylamino)benzo[d]thiazol-6-yl)-8-(pyridin-4-yl)-1H-imidazo[4,5-c][1,7]naphthyridin-4(5H)-one metabolite formation in absence of NADPH after 5 to 120 mins by LC/MS/MS analysis; assay type: ADME; method in brief: as §3
[22] = Drug excretion in bile-duct cannulated Sprague-Dawley rat kidney at 3 mg/kg, iv measured 8 hrs post dose; assay type: ADME, organism-based; settings: in vivo
[23] = Drug excretion in bile-duct cannulated Sprague-Dawley rat urine at 3 mg/kg, iv; assay type: ADME, organism-based; settings: read-out: Drug excretion
[24] = Metabolic stability in bile-duct cannulated Sprague-Dawley rat assessed as parent compound remaining in bile at 3 mg/kg, iv measured over 8 hrs post dose; assay type: ADME, organism-based; settings: read-out: Stability
[25] = Drug excretion in bile-duct cannulated Sprague-Dawley rat liver at 3 mg/kg, iv measured 8 hrs post dose; assay type: ADME, organism-based; settings: in vivo
[26] = Metabolic stability in bile-duct cannulated Sprague-Dawley rat assessed as parent compound remaining in feces at 3 mg/kg, iv measured over 8 hrs post dose; assay type: ADME, organism-based; settings: read-out: Stability; method in brief: as §2
[27] = Metabolic stability in Sprague-Dawley rat liver microsomes assessed as parent compound remaining at 5 uM after 1 hr in presence of NADPH by HPLC/MS analysis; assay type: ADME; settings: read-out: Stability

T1 sequence (P41279 whole entry, the tested form may be a part): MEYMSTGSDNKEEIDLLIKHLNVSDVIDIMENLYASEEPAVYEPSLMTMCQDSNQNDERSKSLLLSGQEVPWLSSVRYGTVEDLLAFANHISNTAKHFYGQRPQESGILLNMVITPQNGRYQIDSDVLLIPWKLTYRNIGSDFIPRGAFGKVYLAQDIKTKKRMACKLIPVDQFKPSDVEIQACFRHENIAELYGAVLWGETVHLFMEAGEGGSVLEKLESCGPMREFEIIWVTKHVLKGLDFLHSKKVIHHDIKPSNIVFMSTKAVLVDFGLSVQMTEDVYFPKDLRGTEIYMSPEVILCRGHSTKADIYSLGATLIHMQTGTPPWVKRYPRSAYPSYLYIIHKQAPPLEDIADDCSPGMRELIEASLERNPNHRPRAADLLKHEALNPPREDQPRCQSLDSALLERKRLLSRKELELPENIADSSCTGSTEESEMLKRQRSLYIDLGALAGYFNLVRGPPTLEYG

Compound: N#CCc1ccc(-n2cnc3cnc4ccc(-c5ccsc5)cc4c32)cc1
IC50 [1]: 2600 nM
logP [2]: 4.9

Compound: CC(CN1CCOCC1)Nc1nc2ccc(-n3cnc4c(=O)[nH]c5cnc(-c6ccncc6)cc5c43)cc2s1 (stereo not drawn)
Drug metabolism [3]: Metabolite_Detected
Drug metabolism [4]: Metabolite_Detected
Drug metabolism [5]: Metabolite_Detected
Drug metabolism [6]: Metabolite_Detected

Compound: Cc1ccc(-c2cc3c(cn2)ncc2ncn(-c4ccc5nc[nH]c5c4)c23)cc1
IC50 [1]: 1300 nM

Compound: c1cncc(-c2cc3c(cn2)ncc2ncn(-c4ccc5nc[nH]c5c4)c23)c1
IC50 [1]: 670 nM

Compound: N#CCc1ccc(-n2cnc3cnc4cc(Cl)c(-c5ccsc5)cc4c32)cc1
IC50 [1]: 800 nM
logP [2]: 5.4

Compound: C1=C(c2cc3c(cn2)ncc2ncn(-c4ccc5nc[nH]c5c4)c23)CCCC1
IC50 [1]: 1300 nM

Compound: Clc1cc2c(cn1)ncc1ncn(-c3ccc4nc[nH]c4c3)c12
IC50 [1]: > 10000 nM

Second part, the compound after the results:

solubility thermodynamic at 16 h [7]: 9 µM (≈ 4.69 µg/mL)
IC50 [8]: 120 nM
IC50 [9]: 130 nM
IC50 [1]: 9 nM
fraction unbound at 4 h, 5 µM [10]: < 0.01
solubility thermodynamic at 16 h [11]: > 1000 µM
IC50 [12]: 1010 nM
logP [2]: 4.4
Compound: CC(CN1CCOCC1)Nc1nc2ccc(-n3cnc4cnc5cnc(-c6ccccc6)cc5c43)cc2s1 (stereo not drawn)

dose excreted [13]: 0.13%
solubility thermodynamic at 16 h [7]: 60 µM (≈ 31.4 µg/mL)
IC50 [8]: 80 nM
clearance [14]: 297 mL/min/kg
IC50 [9]: 70 nM
remaining at 1 h [15]: 49%
dose excreted at 8 h [16]: 2%
remaining at 4 h [17]: 20%
IC50 [1]: 9 nM
fraction unbound at 4 h, 5 µM [10]: 0.02
solubility thermodynamic at 16 h [11]: > 1000 µM
IC50 [12]: 600 nM
half-life at 5 µM [18]: < 3 min
Drug metabolism [19]: Metabolite_Detected
dose excreted at 8 h [20]: 0.33%
Drug metabolism [21]: Metabolite_Detected
Drug excretion [22]: 0.002 %ID
dose excreted [23]: 0.04%
logP [2]: 3.3
dose excreted at 8 h [24]: 0%
Drug excretion [25]: 0.002 %ID
dose excreted at 8 h [26]: 37%
remaining at 1 h, 5 µM [27]: 16%
Compound: CC(CN1CCOCC1)Nc1nc2ccc(-n3cnc4cnc5cnc(-c6ccncc6)cc5c43)cc2s1 (stereo not drawn)

solubility thermodynamic at 16 h [7]: < 4 µM
IC50 [1]: 96 nM
solubility thermodynamic at 16 h [11]: < 4 µM
Compound: c1ccc(-c2cc3c(cn2)ncc2ncn(-c4ccc5ncccc5c4)c23)cc1

solubility thermodynamic at 16 h [7]: < 4 µM
IC50 [1]: 80 nM
solubility thermodynamic at 16 h [11]: < 4 µM
Compound: Cc1nc2ccc(-n3cnc4cnc5cnc(-c6ccccc6)cc5c43)cc2s1

IC50 [1]: 100 nM
Compound: c1cc(-c2cc3c(cn2)ncc2ncn(-c4ccc5nc[nH]c5c4)c23)ccn1

solubility thermodynamic at 16 h [7]: 135 µM (≈ 69.7 µg/mL)
IC50 [8]: 30 nM
clearance [14]: 221 mL/min/kg
IC50 [9]: 30 nM
IC50 [1]: 4 nM
solubility thermodynamic at 16 h [11]: > 1000 µM
IC50 [12]: 80 nM
logP [2]: 3.2
Compound: C[C@H](CN1CCOCC1)Nc1ccc2cc(-n3cnc4cnc5cnc(-c6ccncc6)cc5c43)ccc2n1
